Hits are enriched below; roughly 2.8% of the tested compounds scored in any of these assays.
PAFAH1B2 inh – inhibitors of human PAFAH1B2 | P68402 | recombinant PAFAH1B2, FP-rhodamine activity probe, fluorescence polarization | inhibition, % at 3.39 µM | 1.2% of 340,000 active | AID 492953;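 active = inhibition above the mean of all tested compounds plus 3 SD, cut at about 24% in these data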;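 also: 0% = enzyme with DMSO and 100% = wells lacking PAFAH1B2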
Target sequence (P68402 whole entry, looked up): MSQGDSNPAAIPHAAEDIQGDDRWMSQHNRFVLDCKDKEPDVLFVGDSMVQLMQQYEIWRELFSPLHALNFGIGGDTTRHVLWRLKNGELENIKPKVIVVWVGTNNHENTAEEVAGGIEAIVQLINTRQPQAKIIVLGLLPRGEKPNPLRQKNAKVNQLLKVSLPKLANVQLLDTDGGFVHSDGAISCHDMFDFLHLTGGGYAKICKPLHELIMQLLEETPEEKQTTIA
ABHD4 inh – ABHD4 (mouse) inhibition, primary FP screen | purified mABHD4, FP-Rh probe fluorescence polarization | inhibition, % at 8.92 µM | 0.54% of 370,000 active | AID 720543;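 active = inhibition exceeding the mean over every tested compound plus 3 SD, cut at about 30% in these data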;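 also: 0% = plate median of compound wells and 100% = S159A mutant with DMSO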
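Test system: mouse ABHD4 enzyme, wild type. Reagent: FP-Rh fluorescent activity-based probe, added after compound pre-incubation. Timing: pre-incubation 45 min, probe exposure 60 min, at 25 °C. Technique: FP readout, ex 525 nm / em 598 nm. Benchmarks: high control S159A mutant with DMSO, low control median of compound wells.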
PAFAH2 inh – PAFAH2 (human) inhibition | Q99487 | recombinant PAFAH2, FP-rhodamine activity probe, fluorescence polarization | inhibition, % at 3.39 µM | 0.99% of 340,000 active | AID 492956;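 active = inhibition above the mean over all tested compounds plus 3 SD, cut at about 30% in these data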;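 also: inhibitors block probe labeling of enzyme so polarization drops; 0% = enzyme with DMSO and 100% = wells lacking PAFAH2 protein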
HTRA1 inh – blocks human HTRA1 serine peptidase | recombinant HTRA1, FP-rhodamine activity-based probe, fluorescence polarization | inhibition, % at 5.96 µM | 0.5% of 340,000 active; in the data active = inhibition above about 36%;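 also: 0% = enzyme with DMSO and 100% = wells lacking enzyme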
Target sequence (Q92743 whole entry, looked up): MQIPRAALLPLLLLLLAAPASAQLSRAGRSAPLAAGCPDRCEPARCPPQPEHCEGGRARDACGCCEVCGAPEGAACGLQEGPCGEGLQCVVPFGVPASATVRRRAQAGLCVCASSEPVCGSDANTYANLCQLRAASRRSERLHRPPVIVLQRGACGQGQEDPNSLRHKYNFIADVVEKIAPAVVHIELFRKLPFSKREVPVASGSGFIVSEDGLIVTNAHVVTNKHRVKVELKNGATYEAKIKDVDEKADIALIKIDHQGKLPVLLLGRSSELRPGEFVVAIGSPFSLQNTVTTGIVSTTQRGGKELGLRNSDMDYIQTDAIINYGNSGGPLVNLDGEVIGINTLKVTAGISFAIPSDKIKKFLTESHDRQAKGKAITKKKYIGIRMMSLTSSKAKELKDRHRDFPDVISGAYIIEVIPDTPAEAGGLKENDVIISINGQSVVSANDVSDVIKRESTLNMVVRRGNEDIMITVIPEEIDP
pPAFAH FP inh – inhibitors of human plasma PAF acetylhydrolase (pPAFAH); inhibition, % at 3.39 µM; Q13093; AID 463082; 1.5% of 330,000 active; recombinant pPAFAH, FP-rhodamine probe fluorescence polarization;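 active = inhibition above the mean inhibition across the screen plus 3 SD, cut at about 25% in these data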;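 also: inhibitors block binding of the rhodamine activity-based probe so polarization drops; 0% = enzyme with DMSO and 100% = wells lacking pPAFAH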
PAFAH1B3 inh – blocks human PAF acetylhydrolase 1B catalytic subunit 3. Q15102. recombinant PAFAH1B3, FP-rhodamine probe, fluorescence polarization. inhibition, % at 3.39 µM. 0.28% of 340,000 active. AID 492972;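 active = inhibition above the screen-wide average of all tested compounds plus 3 SD, cut at about 25% in these data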;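 also: 0% = enzyme with DMSO only and 100% = wells lacking PAFAH1B3 protein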
PAFAH2 FP conf – PAFAH2 (human) inhibition, confirmed | shares compounds with PAFAH2 inh | inhibition, % at 3.39 µM | 65% of 2,300 active | recombinant PAFAH2, FP-rhodamine activity probe, fluorescence polarization;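 active = mean inhibition over three repeats above a set limit taken from the earlier primary screen, cut at about 30% in these data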;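 also: inhibitor blocks binding of rhodamine activity probe so polarization falls; 0% = enzyme with DMSO and 100% = wells lacking PAFAH2 protein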
Numbers without * were called inactive.

Results for O=C(COC(=O)c1ccc(F)c(S(=O)(=O)N2CCOCC2)c1)NCc1ccc(F)cc1 ?
PAFAH1B2 inh: 2; ABHD4 inh: 3; PAFAH2 inh: 33*; HTRA1 inh: 2; pPAFAH FP inh: 0; PAFAH1B3 inh: 11; PAFAH2 FP conf: 25

Results for O=C(CSc1ccccc1C(=O)O)c1ccc([N+](=O)[O-])cc1 ?
PAFAH1B2 inh: 0; ABHD4 inh: 0; PAFAH2 inh: 46*; HTRA1 inh: -2; pPAFAH FP inh: 1; PAFAH1B3 inh: 5; PAFAH2 FP conf: 56*

Results for COCCCN1C(=O)[C@H](CC(=O)N2CCCC2)[C@]2(C(=O)OC)CCCCC=C12 ?
ABHD4 inh: 1

What do the screens show for `COc1ccc(/C=C/C(=O)OCC(=O)NC2CCCC(C)C2C)cc1` (stereo unspecified)?
PAFAH1B2 inh: 7; ABHD4 inh: 1; PAFAH2 inh: 82*; HTRA1 inh: -2; pPAFAH FP inh: 9; PAFAH1B3 inh: -3; PAFAH2 FP conf: 79*

How did C=CCN1C(=O)[C@H](CC(=O)N2CCCC2)[C@@]2(C(=O)OCC)CCCC=C12 do in these assays?
ABHD4 inh: 4

How did CC1CCCC(NC(=O)COC(=O)/C=C/c2ccc3c(c2)OCO3)C1C (stereo unspecified) do in these assays?
PAFAH1B2 inh: 4; ABHD4 inh: -5; PAFAH2 inh: 82*; HTRA1 inh: 8; pPAFAH FP inh: 4; PAFAH1B3 inh: 1; PAFAH2 FP conf: 75*

How did CCN(CC)c1nc(N)c2c(N)nc3c(c2c1C#N)CC(c1ccccc1)O3 (stereo unspecified) do in these assays?
PAFAH1B2 inh: 7; ABHD4 inh: 8; PAFAH2 inh: 18; HTRA1 inh: -2; pPAFAH FP inh: 20; PAFAH1B3 inh: 5

How did C[C@H]1COc2cc(Br)ccc2S(=O)(=O)N1Cc1cn(Cc2ccc(Cl)cc2)nn1 do in these assays?
ABHD4 inh: 1

What do the screens show for `O=C1/C(=C\c2ccc(O)cc2)SC(=S)N1c1cccnc1`?
PAFAH1B2 inh: -1; ABHD4 inh: -7; PAFAH2 inh: -7; HTRA1 inh: -10; pPAFAH FP inh: -9; PAFAH1B3 inh: -2

Results for CC1(C(=O)N2CCC(Oc3cccnc3)CC2)CC1 ?
ABHD4 inh: -3

How did Cc1ccc(NC(=O)CN(C)C(=O)COC(=O)c2ccc(NC(=O)CC#N)cc2)cc1 do in these assays?
PAFAH1B2 inh: 0; ABHD4 inh: -25; PAFAH2 inh: -6; HTRA1 inh: -19; pPAFAH FP inh: 1; PAFAH1B3 inh: -2

Results for COc1cccc(/C=C2\CC3(OC(=O)C(C)(C)C)CCCN2C3)c1 (stereo unspecified) ?
ABHD4 inh: 7

How did O=C(NCCO)[C@H](Cc1ccccc1)NC1(C(=O)NCCN2CCOCC2)CCCCC1 do in these assays?
ABHD4 inh: 0

What do the screens show for `CCNC(=O)C[C@H]1CC[C@H]2[C@@H](COc3ccc(NC(=O)c4ccc5c(c4)OCO5)cc3C(=O)N2C)O1`?
ABHD4 inh: 16

Results for COC(=O)C1=CN(c2ccc(OC)cc2)C=C(C(=O)OC)C1c1ccc(C)c([N+](=O)[O-])c1 ?
PAFAH1B2 inh: -1; ABHD4 inh: -2; PAFAH2 inh: -3; HTRA1 inh: 5; pPAFAH FP inh: 0; PAFAH1B3 inh: 7

How did Cc1ccc2nc(-c3ccccc3C)oc(=O)c2c1 do in these assays?
PAFAH1B2 inh: -2; ABHD4 inh: 0; PAFAH2 inh: 65*; HTRA1 inh: -23; pPAFAH FP inh: 4; PAFAH1B3 inh: 3; PAFAH2 FP conf: 45*

Results for Cc1ccc(C(=O)OCC(=O)NC(C)C)cc1S(=O)(=O)N1CCOCC1 ?
PAFAH1B2 inh: 1; ABHD4 inh: 3; PAFAH2 inh: 32*; HTRA1 inh: 0; pPAFAH FP inh: 11; PAFAH1B3 inh: 1; PAFAH2 FP conf: 23

What do the screens show for `Cc1ccc(/C=C/C(=O)OCC(=O)NCc2ccccc2)o1`?
PAFAH1B2 inh: 1; ABHD4 inh: 9; PAFAH2 inh: 52*; HTRA1 inh: -1; PAFAH1B3 inh: -6; PAFAH2 FP conf: 40*

Results for Cc1csc(Sc2ccc(C(=O)OCC(=O)Nc3ccc(F)cc3[N+](=O)[O-])cc2[N+](=O)[O-])n1 ?
PAFAH1B2 inh: 0; ABHD4 inh: 0; PAFAH2 inh: 34*; HTRA1 inh: -1; pPAFAH FP inh: 5; PAFAH1B3 inh: 6; PAFAH2 FP conf: 18

Results for CC(=O)Oc1ccc(/C=C/c2nc3ccccc3c(=O)o2)cc1 ?
PAFAH1B2 inh: 7; ABHD4 inh: 6; PAFAH2 inh: 50*; HTRA1 inh: -1; pPAFAH FP inh: -5; PAFAH1B3 inh: 9; PAFAH2 FP conf: 57*

What do the screens show for `O=C(COC(=O)c1cccc(S(=O)(=O)N2CCc3ccccc32)c1)NCc1ccco1`?
PAFAH1B2 inh: 5; ABHD4 inh: -5; PAFAH2 inh: 33*; HTRA1 inh: -5; pPAFAH FP inh: 13; PAFAH1B3 inh: 8; PAFAH2 FP conf: 20

How did Nc1c(Cl)cc(Cl)cc1C(=O)OCC(=O)N1CCCC1=O do in these assays?
PAFAH1B2 inh: 14; PAFAH2 inh: 40*; HTRA1 inh: 5; pPAFAH FP inh: 3; PAFAH1B3 inh: 0; PAFAH2 FP conf: 36*

Results for Cc1ccc(NC(=O)C(=O)Nc2ccc(C)cn2)nc1 ?
PAFAH1B2 inh: 3; ABHD4 inh: 2; PAFAH2 inh: 1; HTRA1 inh: -2; pPAFAH FP inh: 0; PAFAH1B3 inh: 8

Results for N#Cc1ccccc1Sc1ccccc1C(=O)OCC(=O)NC12CC3CC(CC(C3)C1)C2 ?
PAFAH1B2 inh: 3; ABHD4 inh: -16; PAFAH2 inh: 50*; HTRA1 inh: -43; pPAFAH FP inh: 3; PAFAH1B3 inh: 2; PAFAH2 FP conf: 47*

What do the screens show for `COc1ccc(S[C@]2(C(=O)N3CCOCC3)CC(=O)N(C(=O)Nc3ccc(C)c(Cl)c3)[C@@H]2c2ccc(OC)cc2)cc1`?
ABHD4 inh: -15

Results for CCN(CC)c1ccc(C(=O)OCC(=O)Nc2ncccn2)cc1 ?
PAFAH1B2 inh: 6; ABHD4 inh: -2; PAFAH2 inh: 77*; HTRA1 inh: -2; pPAFAH FP inh: 24; PAFAH1B3 inh: 9; PAFAH2 FP conf: 70*

How did Cc1cccc(C(=O)OCC(=O)N2CCCCCC2)c1O do in these assays?
PAFAH1B2 inh: 5; ABHD4 inh: -1; PAFAH2 inh: 3; HTRA1 inh: 5; pPAFAH FP inh: 3; PAFAH1B3 inh: 0

What do the screens show for `Cc1ccc(NC(=O)COC(=O)c2ccc(CN3CCCC3=O)cc2)cc1C`?
PAFAH1B2 inh: 0; ABHD4 inh: 6; PAFAH2 inh: 92*; HTRA1 inh: 1; PAFAH1B3 inh: 9; PAFAH2 FP conf: 85*
